In brackets after ≈: the same amount, converted by molar mass.
Legend:
[1] = target: T1, Muscarinic acetylcholine receptor M4 (Homo sapiens) (UniProt P08173); test: Positive allosteric modulation of human M4 receptor expressed in CHO cells co-expressing Gqi5 assessed as increase in acetylcholine-induced calcium mobilization relative to acetylcholine; format: functional, cell-based
T1 sequence (whole entry): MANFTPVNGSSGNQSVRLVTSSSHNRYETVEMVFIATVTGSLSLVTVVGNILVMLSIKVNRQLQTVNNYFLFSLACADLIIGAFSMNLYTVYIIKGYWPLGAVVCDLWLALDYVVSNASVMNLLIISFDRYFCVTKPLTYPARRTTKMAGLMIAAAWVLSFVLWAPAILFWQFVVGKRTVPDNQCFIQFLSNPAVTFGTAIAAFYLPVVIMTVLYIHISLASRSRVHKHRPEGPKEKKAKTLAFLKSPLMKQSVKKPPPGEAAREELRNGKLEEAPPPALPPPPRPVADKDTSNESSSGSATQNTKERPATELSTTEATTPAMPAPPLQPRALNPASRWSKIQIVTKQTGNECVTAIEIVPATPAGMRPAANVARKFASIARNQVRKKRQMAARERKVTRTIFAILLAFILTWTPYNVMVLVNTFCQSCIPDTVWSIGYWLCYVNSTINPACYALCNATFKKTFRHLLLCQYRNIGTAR
Outline: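 Calcium mobilization in CHO cells stably co-expressing hM4 and Gqi5, tested in the presence of a fixed EC20 concentration of acetylcholine. Values are means of three independent experiments, each run in triplicate.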

[2] = Clearance in Sprague-Dawley rat; format: ADME; details: in vivo
Outline: (§1)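 IV and PO pharmacokinetics in male Sprague-Dawley rats, n = 1–3. The oral dose was a 2–3 mg/kg solution. Plasma clearance, Vss and oral bioavailability were determined.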

Cytochrome P450 3A4 [3] = target: T2, Cytochrome P450 3A4 (Homo sapiens, UniProt P08684); test: Inhibition of CYP3A4 (unknown origin); format: ADME
T2 sequence (P08684 whole entry): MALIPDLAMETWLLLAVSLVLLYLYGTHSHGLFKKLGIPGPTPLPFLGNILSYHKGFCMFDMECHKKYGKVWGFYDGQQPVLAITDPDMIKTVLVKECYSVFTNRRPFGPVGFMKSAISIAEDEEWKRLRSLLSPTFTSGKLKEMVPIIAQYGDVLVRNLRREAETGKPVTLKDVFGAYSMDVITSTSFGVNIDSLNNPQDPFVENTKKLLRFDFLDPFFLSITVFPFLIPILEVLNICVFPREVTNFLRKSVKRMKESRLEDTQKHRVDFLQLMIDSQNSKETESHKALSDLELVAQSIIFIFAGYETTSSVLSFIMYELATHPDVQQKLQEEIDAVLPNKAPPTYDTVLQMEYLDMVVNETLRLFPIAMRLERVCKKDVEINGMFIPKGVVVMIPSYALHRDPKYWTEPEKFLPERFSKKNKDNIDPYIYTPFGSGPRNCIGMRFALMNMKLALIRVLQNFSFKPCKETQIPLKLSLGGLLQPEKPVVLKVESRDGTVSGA

Cytochrome P450 2D6 = Cytochrome P450 2D6 (Homo sapiens, UniProt P10635); test: Inhibition of CYP2D6 (unknown origin); format: ADME
Sequence of Cytochrome P450 2D6 (P10635 whole entry): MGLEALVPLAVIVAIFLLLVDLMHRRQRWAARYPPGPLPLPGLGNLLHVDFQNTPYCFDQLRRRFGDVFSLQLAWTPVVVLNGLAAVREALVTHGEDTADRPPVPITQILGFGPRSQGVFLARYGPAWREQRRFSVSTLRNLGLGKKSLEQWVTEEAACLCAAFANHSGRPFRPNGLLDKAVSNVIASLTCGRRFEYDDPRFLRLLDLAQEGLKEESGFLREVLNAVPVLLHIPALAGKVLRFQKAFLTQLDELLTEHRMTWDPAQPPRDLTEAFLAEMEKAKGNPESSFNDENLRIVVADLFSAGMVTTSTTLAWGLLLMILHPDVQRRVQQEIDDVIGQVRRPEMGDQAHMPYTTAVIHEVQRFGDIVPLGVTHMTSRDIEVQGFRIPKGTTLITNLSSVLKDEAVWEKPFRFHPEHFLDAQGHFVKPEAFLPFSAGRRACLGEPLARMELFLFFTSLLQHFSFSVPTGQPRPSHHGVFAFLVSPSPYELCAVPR

Cytochrome P450 1A2 = target: T3, Cytochrome P450 1A2 (Homo sapiens, UniProt P05177); test: Inhibition of CYP1A2 (unknown origin); format: ADME
T3 sequence (P05177 whole entry): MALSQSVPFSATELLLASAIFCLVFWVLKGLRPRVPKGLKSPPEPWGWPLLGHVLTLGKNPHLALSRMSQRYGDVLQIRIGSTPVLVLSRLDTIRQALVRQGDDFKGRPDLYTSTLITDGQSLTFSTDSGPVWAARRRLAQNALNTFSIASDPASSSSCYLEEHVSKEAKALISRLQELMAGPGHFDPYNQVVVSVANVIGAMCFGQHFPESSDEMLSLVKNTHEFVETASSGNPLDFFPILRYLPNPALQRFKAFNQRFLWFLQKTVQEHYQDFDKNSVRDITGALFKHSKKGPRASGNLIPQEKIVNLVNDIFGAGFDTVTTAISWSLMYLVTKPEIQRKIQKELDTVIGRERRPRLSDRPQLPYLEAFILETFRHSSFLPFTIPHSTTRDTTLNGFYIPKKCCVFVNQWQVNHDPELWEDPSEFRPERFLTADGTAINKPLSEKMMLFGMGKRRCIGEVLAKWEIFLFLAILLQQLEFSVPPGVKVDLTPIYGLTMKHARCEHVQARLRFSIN

Rattus norvegicus [4] = test: Reversal of amphetamine-induced hyperlocomotion in Sprague-Dawley rat at 1 mg/kg, po pretreated 30 mins post habituation in the chamber followed by amphetamine injection after 30 mins measured after 60 mins; format: functional
Outline: (§2)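 Male Sprague-Dawley rats, n = 6–24 per dose group, were habituated in the chamber for 30 min. The compound or vehicle (10% tween-80 in water, v/v) was then given orally. Amphetamine 0.75 mg/kg was injected subcutaneously 30 min later. Total ambulations over t = 60–120 min gave % reversal of AHL, reported as mean ± SEM.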

Macaca fascicularis = species: Macaca fascicularis; test: Activity at cynomolgus monkey M4 receptor assessed as acetylcholine-induced calcium mobilization
Rattus norvegicus [5] = test: Reversal of amphetamine-induced hyperlocomotion in Sprague-Dawley rat at 0.3 mg/kg, po pretreated 30 mins post habituation in the chamber followed by amphetamine injection after 30 mins measured after 60 mins; format: functional; outline: as §2
Rattus norvegicus [6] = test: Reversal of amphetamine-induced hyperlocomotion in Sprague-Dawley rat assessed as plasma concentration required for the effect at 3 mg/kg, po pretreated 30 mins post habituation in the chamber followed by amphetamine injection after 30 mins measured at 1.5 hrs post dose; format: functional, organism-based
Outline: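 Rat AHL study: oral dosing 30 min after chamber habituation, then amphetamine 0.75 mg/kg s.c. 30 min later. Terminal plasma concentrations in the study animals were measured 1.5 hr after compound administration. From these, an in vivo plasma EC50 was derived, both total and unbound.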

Salmonella typhimurium = test: Mutagenicity in Salmonella typhimurium by Ames test; format: toxicity; details: salmonella enterica subsp. enterica serovar typhimurium
[7] = target: Sodium-dependent dopamine transporter (Homo sapiens, UniProt Q01959); test: Displacement of [3H]BTCP from human recombinant dopamine transporter expressed in CHO cells; format: cell-based
Sequence of Sodium-dependent dopamine transporter (Q01959 whole entry): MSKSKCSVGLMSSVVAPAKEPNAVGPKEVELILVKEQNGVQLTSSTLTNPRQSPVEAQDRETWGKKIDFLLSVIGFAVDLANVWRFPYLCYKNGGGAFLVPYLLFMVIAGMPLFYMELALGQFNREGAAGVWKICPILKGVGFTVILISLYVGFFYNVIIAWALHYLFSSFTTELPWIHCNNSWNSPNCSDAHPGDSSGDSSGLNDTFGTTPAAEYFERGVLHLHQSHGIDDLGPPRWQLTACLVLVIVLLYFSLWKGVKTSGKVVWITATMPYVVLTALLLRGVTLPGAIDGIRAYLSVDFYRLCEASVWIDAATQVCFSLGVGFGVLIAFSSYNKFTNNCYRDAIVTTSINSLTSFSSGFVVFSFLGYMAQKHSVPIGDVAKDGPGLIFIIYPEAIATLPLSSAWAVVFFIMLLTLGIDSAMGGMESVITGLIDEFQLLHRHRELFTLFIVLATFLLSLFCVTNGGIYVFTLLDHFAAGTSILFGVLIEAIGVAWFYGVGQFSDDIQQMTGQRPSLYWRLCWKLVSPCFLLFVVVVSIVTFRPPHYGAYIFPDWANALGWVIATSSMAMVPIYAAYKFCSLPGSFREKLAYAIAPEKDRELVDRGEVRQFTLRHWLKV

Cytochrome P450 2C19 [8] = target: T4, Cytochrome P450 2C19 (Homo sapiens, UniProt P33261); test: Inhibition of CYP2C19 (unknown origin); format: ADME
T4 sequence (P33261 whole entry): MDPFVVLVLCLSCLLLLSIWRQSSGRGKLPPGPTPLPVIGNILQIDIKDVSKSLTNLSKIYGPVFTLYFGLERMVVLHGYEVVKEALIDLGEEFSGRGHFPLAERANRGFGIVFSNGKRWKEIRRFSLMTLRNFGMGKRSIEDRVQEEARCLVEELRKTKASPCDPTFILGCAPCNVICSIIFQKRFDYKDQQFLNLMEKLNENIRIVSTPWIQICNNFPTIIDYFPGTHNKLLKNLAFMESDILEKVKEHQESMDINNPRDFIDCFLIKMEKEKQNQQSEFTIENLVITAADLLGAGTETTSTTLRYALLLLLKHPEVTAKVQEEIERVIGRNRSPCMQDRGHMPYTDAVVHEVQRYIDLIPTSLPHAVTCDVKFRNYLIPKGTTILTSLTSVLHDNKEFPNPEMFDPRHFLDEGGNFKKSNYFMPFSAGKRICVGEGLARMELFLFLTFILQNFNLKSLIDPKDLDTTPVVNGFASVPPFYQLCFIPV

Cytochrome P450 3A4 [9] = target: T2, Cytochrome P450 3A4; test: Time-dependent inhibition of CYP3A4 (unknown origin); format: ADME
Cytochrome P450 2C19 [10] = target: T4, Cytochrome P450 2C19; test: Time-dependent inhibition of CYP2C19 (unknown origin); format: ADME
[11] = Clearance in iv or po dosed Sprague-Dawley rat; format: ADME, organism-based; details: in vivo; outline: as §1
Rattus norvegicus [12] = test: Volume of distribution at steady state in iv or po dosed Sprague-Dawley rat; format: ADME, organism-based; details: in vivo; outline: as §1
Canis familiaris = test: Volume of distribution at steady state in iv or po dosed Mongrel dog; format: ADME, organism-based, Canis lupus familiaris; details: in vivo
Outline: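 IV and PO pharmacokinetics in female mongrel dogs, n = 1–2. The oral dose was a 2–3 mg/kg solution. Vss and oral bioavailability were determined.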

Rattus norvegicus [13] = test: Oral bioavailability in Sprague-Dawley rat at 2 to 3 mg/kg; format: ADME, organism-based; details: in vivo; outline: as §1
[14] = Oral bioavailability in Mongrel dog at 2 mg/kg administered as suspension; format: ADME, organism-based, Canis lupus familiaris; details: in vivo
Outline: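 Female mongrel dogs were dosed orally with a 2 mg/kg suspension in a low-excipient vehicle, and oral bioavailability was determined.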

[15] = Kinetic solubility of the compound in FaSSIF at pH 6.5 measured after 1 hr; format: physicochemical; details: read-out: Kinetic_solubility
Brain [16] = test: Drug level in Sprague-Dawley rat brain at 0.03 mg/kg, po; format: ADME, organism-based; details: in vivo, read-out: Drug uptake
Brain [17] = test: Drug level in Sprague-Dawley rat brain at 0.1 mg/kg, po; format: ADME, organism-based; details: in vivo, read-out: Drug uptake
Brain [18] = test: Drug level in Sprague-Dawley rat brain at 0.3 mg/kg, po; format: ADME, organism-based; details: in vivo, read-out: Drug uptake
Brain [19] = test: Drug level in Sprague-Dawley rat brain at 1 mg/kg, po; format: ADME, organism-based; details: in vivo, read-out: Drug uptake
Brain [20] = test: Drug level in Sprague-Dawley rat brain at 3 mg/kg, po; format: ADME, organism-based; details: in vivo, read-out: Drug uptake
Brain [21] = test: Drug level in Sprague-Dawley rat brain at 10 mg/kg, po; format: ADME, organism-based; details: in vivo, read-out: Drug uptake
Rattus norvegicus [22] = test: Reversal of amphetamine-induced hyperlocomotion in po dosed Sprague-Dawley rat pretreated 30 mins post habituation in the chamber followed by amphetamine injection after 30 mins measured after 60 mins; format: functional; details: read-out: MED; outline: as §2

Compound `Cc1nnc2sc(C(=O)NC3CN(c4cccc(F)c4F)C3)c(N)c2c1C` has a %max [1] of 88%, a clearance [2] of 16 mL/min/kg and an IC50 (Cytochrome P450 3A4 [3]) of 11 µM. The IC50 (Cytochrome P450 2D6) was 14 µM, the IC50 (Cytochrome P450 1A2) was 25 µM and the Activity (Rattus norvegicus [4]) was 64%. For the same compound, the Kb (Macaca fascicularis) was 0.89 µM, the Activity (Rattus norvegicus [5]) was 43% and the fEC50 (Rattus norvegicus [6]) was 0.66 nM. For the same compound, the EC50 (Rattus norvegicus [6]; Rattus norvegicus, Sprague-Dawley) was 0.074 µM, the Activity (Salmonella typhimurium) was “Non-Toxic” and the IC50 [7] was 0.45 µM. For the same compound, the IC50 (Cytochrome P450 2C19 [8]) was 6.3 µM, the TDI (Cytochrome P450 3A4 [9]) was “Not Active” and the TDI (Cytochrome P450 2C19 [10]) was “Not Active”. The clearance [11] was 16 mL/min/kg, the Vdss (Rattus norvegicus [12]) was 0.67 L/kg and the Vdss (Canis familiaris) was 1.6 L/kg. The F (Rattus norvegicus [13]) was 38%, the bioavailability [14] was 11% and the solubility kinetic at 1 h [15] was 15 µg/mL (≈ 38.5 µM). It also gave a concentration (Brain [16]) of 4.6 nM, a concentration (Brain [17]) of 9.9 nM and a concentration (Brain [18]) of 37 nM. The concentration (Brain [19]) was 140 nM, the concentration (Brain [20]) was 510 nM and the concentration (Brain [21]) was 820 nM. It also gave a minimal effective dose (Rattus norvegicus [22]) of 0.3 mg/kg.

From ChEMBL document CHEMBL4033702, “Challenges in the development of an M4 PAM preclinical candidate: The discovery, SAR, and in vivo characterization of a series of 3-aminoazetidine-derived amides” (Bioorg Med Chem Lett, 2017)
